# Measurements reported in ChEMBL document CHEMBL1811814, “Synthesis and evaluation of indole, pyrazole, chromone and pyrimidine based conjugates for tumor growth inhibitory activities--development of highly efficacious cytotoxic agents” (Eur J Med Chem, 2010).
# Assays:
# Type in all cases: functional
# Set-up in all cases: scale not given: the % may be the effect or the level left
# MDA-MB-231 = assay: Growth inhibition of human MDA-MB-231 cells assessed tumor cell growth at 10^-5 M
# Method in brief: (§1)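 NCI 60-human-tumor-cell-line panel screen. Each compound was tested at a single concentration of 10^-5 M, and percent growth of tumor cells was recorded for each cell line. Growth inhibition was expressed from these percent-growth values.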
# UACC-257 = assay: Growth inhibition of human UACC257 cells assessed tumor cell growth at 10^-5 M
# Method in brief: (§2)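 Single-dose screen at 10^-5 M across the 60 human tumor cell line panel, run to NCI standards. The value is the percent growth of each cell line in the presence of compound. Compounds active at this dose moved on to five-concentration testing (10^-4 to 10^-8 M).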
# 786-0 = assay: Growth inhibition of human 786-0 cells assessed tumor cell growth at 10^-5 M; method in brief: as §1
# HCC 2998 = assay: Growth inhibition of human HCC2998 cells assessed tumor cell growth at 10^-5 M; method in brief: as §1
# SK-MEL-2 = assay: Growth inhibition of human SK-MEL-2 cells assessed tumor cell growth at 10^-5 M; method in brief: as §1
# BT-549 = assay: Growth inhibition of human BT549 cells assessed tumor cell growth at 10^-5 M; method in brief: as §1
# SNB-75 = assay: Growth inhibition of human SNB75 cells assessed tumor cell growth at 10^-5 M; method in brief: as §2
# NCI-H226 = assay: Growth inhibition of human NCI-H226 cells assessed tumor cell growth at 10^-5 M; method in brief: as §1
# CCRF-CEM = assay: Growth inhibition of human CCRF-CEM cells assessed tumor cell growth at 10^-5 M; method in brief: as §1
# SN12C = assay: Growth inhibition of human SN12C cells assessed tumor cell growth at 10^-5 M; method in brief: as §1
# HT-29 = assay: Growth inhibition of human HT-29 cells assessed tumor cell growth at 10^-5 M; method in brief: as §1
# SF-539 = assay: Growth inhibition of human SF539 cells assessed tumor cell growth at 10^-5 M; method in brief: as §1
# CAKI-1 = assay: Growth inhibition of human Caki1 cells assessed tumor cell growth at 10^-5 M; method in brief: as §1
# NCI-H460 = assay: Growth inhibition of human NCI-H460 cells assessed tumor cell growth at 10^-5 M; method in brief: as §1
# [1] = Growth inhibition of human Hs 578T cells assessed tumor cell growth at 10^-5 M; method in brief: as §1
# OVCAR-4 = assay: Growth inhibition of human OVCAR4 cells assessed tumor cell growth at 10^-5 M; method in brief: as §1
# ACHN = assay: Growth inhibition of human ACHN cells assessed tumor cell growth at 10^-5 M; method in brief: as §1
# [2] = Growth inhibition of human […] cells assessed tumor cell growth at 10^-5 M; method in brief: as §1
# KM12 = assay: Growth inhibition of human KM12 cells assessed tumor cell growth at 10^-5 M; method in brief: as §1
# RXF 393 = assay: Growth inhibition of human RXF393 cells assessed tumor cell growth at 10^-5 M; method in brief: as §1
# TK-10 = assay: Growth inhibition of human TK10 cells assessed tumor cell growth at 10^-5 M; method in brief: as §2
# Malme-3M = assay: Growth inhibition of human MALME-3M cells assessed tumor cell growth at 10^-5 M; method in brief: as §1
# K562 = assay: Growth inhibition of human K562 cells assessed tumor cell growth at 10^-5 M; method in brief: as §1
# OVCAR-3 = assay: Growth inhibition of human OVCAR3 cells assessed tumor cell growth at 10^-5 M; method in brief: as §1
# T47D = assay: Growth inhibition of human T47D cells assessed tumor cell growth at 10^-5 M; method in brief: as §2
# U-251 = assay: Growth inhibition of human U251 cells assessed tumor cell growth at 10^-5 M; method in brief: as §2
# NCI/ADR-RES = assay: Growth inhibition of human NCI/ADR-RES cells assessed tumor cell growth at 10^-5 M; method in brief: as §1
# OVCAR-5 = assay: Growth inhibition of human OVCAR5 cells assessed tumor cell growth at 10^-5 M; method in brief: as §1
# SNB-19 = assay: Growth inhibition of human SNB19 cells assessed tumor cell growth at 10^-5 M; method in brief: as §2
# OVCAR-8 = assay: Growth inhibition of human OVCAR8 cells assessed tumor cell growth at 10^-5 M; method in brief: as §1
# M14 = assay: Growth inhibition of human M14 cells assessed tumor cell growth at 10^-5 M; method in brief: as §1
# EKVX = assay: Growth inhibition of human EKVX cells assessed tumor cell growth at 10^-5 M; method in brief: as §1
# NCI-H522 = assay: Growth inhibition of human NCI-H522 cells assessed tumor cell growth at 10^-5 M; method in brief: as §1
# HCT-116 = assay: Growth inhibition of human HCT116 cells assessed tumor cell growth at 10^-5 M; method in brief: as §1
# MCF7 = assay: Growth inhibition of human MCF7 cells assessed tumor cell growth at 10^-5 M; method in brief: as §1
# SK-OV-3 = assay: Growth inhibition of human SKOV3 cells assessed tumor cell growth at 10^-5 M; method in brief: as §1
# MDA-MB-468 = assay: Growth inhibition of human MDA-MB-468 cells assessed tumor cell growth at 10^-5 M; method in brief: as §1
# SF-268 = assay: Growth inhibition of human SF268 cells assessed tumor cell growth at 10^-5 M; method in brief: as §1
# SK-MEL-5 = assay: Growth inhibition of human SK-MEL-5 cells assessed tumor cell growth at 10^-5 M; method in brief: as §1
# COLO 205 = assay: Growth inhibition of human COLO205 cells assessed tumor cell growth at 10^-5 M; method in brief: as §1
# DU-145 = assay: Growth inhibition of human DU145 cells assessed tumor cell growth at 10^-5 M; method in brief: as §1
# MOLT-4 = assay: Growth inhibition of human MOLT4 cells assessed tumor cell growth at 10^-5 M; method in brief: as §1
# NCI-H322M = assay: Growth inhibition of human NCI-H322M cells assessed tumor cell growth at 10^-5 M; method in brief: as §1
# SF-295 = assay: Growth inhibition of human SF295 cells assessed tumor cell growth at 10^-5 M; method in brief: as §1
# SW-620 = assay: Growth inhibition of human SW620 cells assessed tumor cell growth at 10^-5 M; method in brief: as §2
# NCI-H23 = assay: Growth inhibition of human NCI-H23 cells assessed tumor cell growth at 10^-5 M; method in brief: as §1
# A498 = assay: Growth inhibition of human A498 cells assessed tumor cell growth at 10^-5 M; method in brief: as §1
# HCT-15 = assay: Growth inhibition of human HCT15 cells assessed tumor cell growth at 10^-5 M; method in brief: as §1
# LOX IMVI = assay: Growth inhibition of human LOXIMVI cells assessed tumor cell growth at 10^-5 M; method in brief: as §1
# UACC-62 = assay: Growth inhibition of human UACC62 cells assessed tumor cell growth at 10^-5 M; method in brief: as §2
# A549 = assay: Growth inhibition of human A549 cells assessed tumor cell growth at 10^-5 M; method in brief: as §1
# UO-31 = assay: Growth inhibition of human UO31 cells assessed tumor cell growth at 10^-5 M; method in brief: as §2
# SK-MEL-28 = assay: Growth inhibition of human SK-MEL-28 cells assessed tumor cell growth at 10^-5 M; method in brief: as §1
# MDA-MB-435 = assay: Growth inhibition of human MDA-MB-435 cells assessed tumor cell growth at 10^-5 M; method in brief: as §1
# HOP-62 = assay: Growth inhibition of human HOP62 cells assessed tumor cell growth at 10^-5 M; method in brief: as §1
# HL-60(TB) = assay: Growth inhibition of human HL-60(TB) cells assessed tumor cell growth at 10^-5 M
# Method in brief: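 HL-60(TB), part of the 60-line panel, tested at a single concentration of 10^-5 M. The read-out is percent tumor cell growth relative to untreated growth.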
compound,measurement,setting,value
CC1=NN(c2cccc(Cl)c2)C(=O)/C1=C\c1cn(S(=O)(=O)c2ccc(C)cc2)c2ccccc12,Activity,MDA-MB-231,85.37%
same,Activity,UACC-257,114.55%
same,Activity,786-0,94.95%
same,Activity,HCC 2998,88.49%
same,Activity,SK-MEL-2,113.68%
same,Activity,BT-549,111.59%
same,Activity,SNB-75,89.33%
same,Activity,NCI-H226,79.93%
same,Activity,CCRF-CEM,134.54%
same,Activity,SN12C,97.46%
same,Activity,HT-29,122.1%
same,Activity,SF-539,114%
same,Activity,CAKI-1,87.81%
same,Activity,NCI-H460,119.39%
same,Activity,[1],115.57%
same,Activity,OVCAR-4,103.09%
same,Activity,ACHN,97.51%
same,Activity,[2],113.1%
same,Activity,KM12,109.5%
same,Activity,RXF 393,137.02%
same,Activity,TK-10,166.55%
same,Activity,Malme-3M,114.11%
same,Activity,K562,138.24%
same,Activity,OVCAR-3,110.25%
same,Activity,T47D,91.46%
same,Activity,U-251,102.73%
same,Activity,NCI/ADR-RES,85.11%
same,Activity,OVCAR-5,88.09%
same,Activity,SNB-19,114.11%
same,Activity,OVCAR-8,107.68%
same,Activity,M14,82.05%
same,Activity,EKVX,97.98%
same,Activity,NCI-H522,107.2%
same,Activity,HCT-116,88.23%
same,Activity,MCF7,113.07%
same,Activity,SK-OV-3,105.37%
same,Activity,MDA-MB-468,118.75%
same,Activity,SF-268,103.69%
same,Activity,SK-MEL-5,105.66%
same,Activity,COLO 205,142.35%
same,Activity,DU-145,114.18%
same,Activity,MOLT-4,173.14%
same,Activity,NCI-H322M,105.18%
same,Activity,SF-295,114.23%
same,Activity,SW-620,98.36%
same,Activity,NCI-H23,83.92%
same,Activity,A498,117.06%
same,Activity,HCT-15,105.27%
same,Activity,LOX IMVI,97.36%
same,Activity,UACC-62,86.46%
same,Activity,A549,108.98%
same,Activity,UO-31,78.22%
same,Activity,SK-MEL-28,125.16%
same,Activity,MDA-MB-435,105.48%
same,Activity,HOP-62,62.28%
same,Activity,HL-60(TB),114.07%
